Laboratory results: ChEMBL document CHEMBL1125703, “Synthesis, hydrolysis rates, supercomputer modeling, and antibacterial activity of bicyclic tetrahydropyridazinones” (J Med Chem, 1991)

How the values were obtained:
Assay type in all cases: ADME
Settings in all cases: buffer
[1] = Compound was evaluated for its hydrolysis at pH 10 expressed as pseudo first order rate constant (K) (micro = 0.5)
Method in brief: (§1)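 Alkaline hydrolysis, i.e. chemical reactivity of the lactam ring with hydroxide ion, followed by pH stat at the pH named in the line. Ionic strength (μ) was 0.5 and the temperature 35 °C. Pseudo-first-order rate constants and half-lives were obtained under these conditions. Some entries are single determinations.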

[2] = Compound was evaluated for its hydrolysis at pH 9 for half life period (T1/2); method in brief: as §1
[3] = Compound was evaluated for its hydrolysis at pH 9 expressed as pseudo first order rate constant (K) (micro = 0.5); method in brief: as §1
[4] = Compound was evaluated for its hydrolysis at pH 9 half life period (T1/2); method in brief: as §1
[5] = Compound was evaluated for its hydrolysis at pH 10 half-life period (T1/2); method in brief: as §1

| SMILES | k [1] | half-life [2] | k [3] | half-life [4] | half-life [5] |
| --- | --- | --- | --- | --- | --- |
| CC1(C)S[C@@H]2[C@H](NC(=O)COc3ccccc3)C(=O)N2[C@H]1C(=O)O [PENICILLIN V] | 0.248 h⁻¹ | – | – | – | – |
| CO/N=C(/C(=O)NC1CCN2CC(C(C)=O)=C(C(=O)O)N2C1=O)c1csc(N)n1 (stereo not given) | – | 13.2 min | 3.16 h⁻¹ | – | – |
| CO/N=C(/C(=O)NC1CCN2CC(C#N)=C(C(=O)O)N2C1=O)c1csc(N)n1 (stereo not given) | – | – | 1.75 h⁻¹ | 24 min | – |
| CO/N=C(/C(=O)NC1CN2CC(C#N)=C(C(=O)O)N2C1=O)c1csc(N)n1 (stereo not given) | – | – | 1.73 h⁻¹ | 24 min | – |
| CO/N=C(\C(=O)NC1CN2CC(C(C)=O)=C(C(=O)O)N2C1=O)c1csc(N)n1 (stereo not given) | – | – | 0.724 h⁻¹ | 57.6 min | – |
| CO/N=C(/C(=O)NC1CCN2CC(C(=O)[O-])=C(C(=O)[O-])N2C1=O)c1csc(N)n1.[Na+].[Na+] (stereo not given) | 0.146 h⁻¹ | – | 0.0144 h⁻¹ | 2880 min | 285 min |
| CO/N=C(/C(=O)NC1CN2CC(C(=O)O)=C(C(=O)O)N2C1=O)c1csc(N)n1 (stereo not given) | 0.324 h⁻¹ | – | – | – | 128 min |
